# In paper PMC4714953 (Antiviral therapy, 2015):
# Read-outs that look alike come from different tables or passages of the source.
# Experiments:
# [1] = system: HCV RNA; experiment: Decline of HCV RNA in patients on vaniprevir; type: in vivo; details: genotype 1 chronic HCV patients
# [2] = rat, dog and rhesus monkey; cited from earlier work
# [3] = cited from earlier work; for AUC0–12: plasma
# [4] = system: liver organic anion-transporting polypeptides; details: cited from earlier work
# [5] = chimpanzees, 10 mg/kg oral, cited from earlier work
# [6] = Plasma vaniprevir pharmacokinetics; type: in vivo, human; details: for AUC(0-t) / Cmax / Tmax / half-life / concentration at 12 h: human, plasma, oral
# Procedure, shortened: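 Same patients and fixed-sequence regimen: 600 mg then 300 mg twice daily days 1–3, single dose on day 4, at least 30-day washout between periods. Day-4 plasma over the 12-h dosing interval. LC-MS/MS, linear 1–1,000 ng/ml, CV under 10%, accuracy within ±10.0%. AUC0–12, Cmax, C12h, Tmax and t½ derived using nominal times. Tmax as median (min–max), t½ as harmonic mean ±pseudo sd.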
# [7] = Hepatic vaniprevir concentration by core needle biopsy; type: in vivo, human; details: for concentration at 12 h / Kp at 6 h: human, liver, oral, mean; for concentration at 12 h: Liver concentration C12h, mean (one subject), 12 h post-dose day 4; for Kp at 6 h: Liver:plasma ratio C6h, 6 h post-dose day 4
# Procedure, shortened: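 Genotype 1 chronic HCV patients (n=3), non-cirrhotic, treatment-experienced, fixed sequence: 600 mg twice daily days 1–3 and a single dose on day 4, then after at least 30 days off drug, 300 mg on the same schedule. Ultrasound-guided core needle biopsy of the right hepatic lobe 6 or 12 h after the day-4 dose. Tissue weighed, stored at −70°C, homogenized in human EDTA plasma, extracted liquid–liquid at acidic pH, then LC-MS/MS (0.1–200 µg/g). Liver/plasma ratio calculated.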
# [8] = 300 mg to 600 mg twice daily, day 4
compound,measurement,setting,value
CC[C@@H]1C[C@]1(NC(=O)[C@@H]1C[C@@H]2CN1C(=O)[C@H](C(C)(C)C)NC(=O)OCC(C)(C)CCCCc1cccc3c1CN(C3)C(=O)O2)C(=O)NS(=O)(=O)C1CC1 [vaniprevir],Decline of HCV RNA by day 2,[1]; 300 mg twice daily,approximately 3 log
same,Decline of HCV RNA by day 2,[1]; 600 mg twice daily,approximately 4 log
same,Liver concentrations at 24 h post-dose,[2],200 to 600 nM
same,Plasma vaniprevir Tmax,[3]; humans,1.5 to 3 h
same,AUC0–12,[3]; 300 mg twice daily,5.15 µM/h
same,AUC0–12,[3]; 600 mg twice daily,23.36 µM/h
same,Liver organic anion-transporting polypeptides transport in vitro,[4],saturated at high concentrations
same,Maximum liver concentration,[5]; reached at 12 h after dosing,31 µM
same,Plasma AUC0–24,[5],5.2 µM/h
same,Increase in plasma AUC0–12 with a twofold increase in dose,[6]; [8],approximately fivefold
same,Increase in plasma C12h with a twofold increase in dose,[6]; [8],approximately sevenfold
same,Increase in plasma Cmax with a twofold increase in dose,[6]; [8],approximately fivefold
same,AUC(0-t),[6]; 300 mg,10.6 µM·h
same,Cmax,[6]; 300 mg,2600 nM
same,Tmax,[6]; 300 mg,2 h
same,half-life,[6]; 300 mg,6.3 ± 1.4 h
same,concentration at 12 h,"[6]; 300 mg, C12 h, plasma trough, day 4, 300 mg twice daily, n=3, arithmetic mean ±SD [CV%]",160 nM
same,concentration at 12 h,"[6]; 300 mg, Plasma concentration C12h, mean, mean (one subject, Table 1), 300 mg twice daily, 12 h post-dose day 4",120 nM
same,AUC(0-t),[6]; 600 mg,59.5 µM·h
same,Cmax,[6]; 600 mg,13500 nM
same,Tmax,[6]; 600 mg,3 h
same,half-life,[6]; 600 mg,3.6 ± 1 h
same,concentration at 12 h,"[6]; 600 mg, C12 h, plasma trough, day 4, 600 mg twice daily, n=3, arithmetic mean ±SD [CV%]",1110 nM
same,concentration at 12 h,"[6]; 600 mg, Plasma concentration C12h, mean, mean (one subject, Table 1), 600 mg twice daily, 12 h post-dose day 4",190 nM
same,concentration at 12 h,"[7]; 300 mg, 300 mg twice daily",29400 nM
same,Kp at 6 h,"[7]; 300 mg, 300 mg twice daily",166
same,concentration at 12 h,"[7]; 600 mg, 600 mg twice daily",53700 nM
same,Kp at 6 h,"[7]; 600 mg, 600 mg twice daily",67.3
same,"Hepatic concentrations, 600 mg versus 300 mg twice daily regimen",[7]; mean liver concentrations at 6 and 12 h post-dose,twofold higher
